Assay results as given in ChEMBL document CHEMBL1131066, “2-Substituted aminopyrido[2,3-d]pyrimidin-7(8H)-ones. structure-activity relationships against selected tyrosine kinases and in vitro and in vivo anticancer activity” (J Med Chem, 1998).
“And” between values parts separate entries of the source, which are not always exact repeats. Equal entries are not always repeated.

Tests used:
MCF7 [1] = assay: Difference in days for treated (T) and control (C) MCF-7 cell tumors to reach 750 mg in mice at 50 mg/kg peroral dose, days 1-15 administration; assay type: functional; conditions: route oral
Procedure, shortened: (§1)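 Nude mice (NCr nu/nu), 18–22 g, 6–8 per group, randomized and implanted with serially passaged tumor fragments in the right axilla on day 0. Dosed by average cage weight. Vehicle was 50 mM sodium lactate buffer, pH 4.0, or a 0.5% methyl cellulose suspension for one compound. Cisplatin was given in saline. T − C is the difference in days for treated and control tumors to reach 750 mg.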

HT-29 [2] = assay: Difference in days for treated (T) and control (C) HT-29 cell tumors to reach 750 mg in mice at 44 mg/kg peroral dose, days 15-29 administration; assay type: functional; conditions: route oral; procedure, shortened: as §1
Mus musculus [3] = assay: Weight change of PDGF-transfected fibroblast cells in mice at 50 mg/kg peroral dose, days 1-15 administration; assay type: functional; conditions: route oral
Procedure, shortened: (§2)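 Nude mice (NCr nu/nu, 18–22 g, 6–8 per group) were randomized and implanted with serially passaged tumor fragments in the right axilla on day 0. Oral dosing was based on average cage weight, on the days stated, over a dose range from toxic to ineffective. Vehicle was 50 mM sodium lactate buffer, pH 4.0, or 0.5% methyl cellulose suspension. Host weight change is reported as maximum treatment-related loss.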

C6 [4] = assay: Difference in days for treated (T) and control (C) C6 glioma cell tumors to reach 750 mg in mice at 50 mg/kg peroral dose, days 1-15 administration; assay type: functional; conditions: route oral; procedure, shortened: as §1
[5] = biological target: T1, Fibroblast growth factor receptor 1 (Homo sapiens, UniProt P11362); assay: Inhibition of fibroblast growth factor receptor (FGFr) tyrosine kinase
T1 sequence (P11362 whole entry): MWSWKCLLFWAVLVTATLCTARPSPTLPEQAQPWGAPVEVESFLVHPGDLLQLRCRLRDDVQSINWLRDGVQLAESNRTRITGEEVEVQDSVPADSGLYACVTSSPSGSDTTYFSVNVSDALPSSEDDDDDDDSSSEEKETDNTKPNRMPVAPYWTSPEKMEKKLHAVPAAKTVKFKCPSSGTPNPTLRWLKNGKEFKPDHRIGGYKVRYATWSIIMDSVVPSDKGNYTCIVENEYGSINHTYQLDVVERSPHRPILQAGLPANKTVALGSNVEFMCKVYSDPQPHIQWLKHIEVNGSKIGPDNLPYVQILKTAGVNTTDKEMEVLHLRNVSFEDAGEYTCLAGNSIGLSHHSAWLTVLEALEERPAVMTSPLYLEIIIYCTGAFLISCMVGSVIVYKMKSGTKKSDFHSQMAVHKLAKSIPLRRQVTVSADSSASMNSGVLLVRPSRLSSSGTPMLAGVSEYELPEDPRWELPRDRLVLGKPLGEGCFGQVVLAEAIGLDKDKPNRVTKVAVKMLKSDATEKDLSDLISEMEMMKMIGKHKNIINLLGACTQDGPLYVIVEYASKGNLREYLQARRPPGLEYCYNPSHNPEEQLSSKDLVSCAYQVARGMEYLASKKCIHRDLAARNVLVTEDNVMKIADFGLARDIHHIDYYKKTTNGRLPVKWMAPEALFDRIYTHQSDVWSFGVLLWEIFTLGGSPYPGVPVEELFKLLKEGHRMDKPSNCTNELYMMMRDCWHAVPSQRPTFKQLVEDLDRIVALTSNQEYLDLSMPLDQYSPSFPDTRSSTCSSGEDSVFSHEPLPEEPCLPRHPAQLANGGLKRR
Procedure, shortened: (§3)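 Recombinant kinases (PDGFr-β, FGFr-1, c-Src), enzyme inhibition IC50. Mean of at least two separate determinations, each done in triplicate; replicate values typically varied under 30%.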

NIH3T3 [6] = assay: Growth of NIH3T3 cells in soft agar with continuous treatment; assay type: functional, cell-based; conditions: Mus musculus
Procedure, shortened: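 NIH3T3 cells transfected with PDGF-B exposed to a range of concentrations for 3 days, then cloned in soft agar with the same concentration kept present. Colonies stained and counted after two weeks. IC50; mean of two experiments, each in duplicate.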

[7] = biological target: T1, Fibroblast growth factor receptor 1; assay: Inhibitory concentration evaluated against fibroblast growth factor receptor 1.
C6 [8] = assay: C6 cell growth in soft agar with continuous treatment; assay type: functional, cell-based, Rattus norvegicus; conditions: c6
Procedure, shortened: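 C6 rat glioma cells (F10 Ham's with 15% horse serum, 2.5% fetal calf serum) exposed 3 days to a concentration series, then plated in soft agar with compound still present at the same concentration; colonies stained and counted after two weeks. IC50; mean of two experiments, each in duplicate.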

NIH3T3 [9] = assay: Inhibition of NIH3T3 proliferation by sulforhodamine B assay; assay type: functional, cell-based, Mus musculus; conditions: nih3t3
MCF7 [10] = assay: Net reduction in tumor burden between first and last treatments of MCF-7 cell tumors in mice at 50 mg/kg peroral dose, days 1-15 administration; assay type: functional; conditions: route oral
Procedure, shortened: (§4)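 NCr nu/nu nude mice (18–22 g, 6–8 per group, randomized) had tumor fragments, kept by serial passage in nude mice, implanted in the right axilla on day 0. Mice were dosed by average cage weight on the listed days, over a range from toxic to ineffective doses. Vehicle was 50 mM sodium lactate pH 4.0 or 0.5% methyl cellulose suspension. Net log cell kill was taken between first and last treatments.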

COLO 205 [11] = assay: Difference in days for treated (T) and control (C) COLO 205 cell tumors to reach 750 mg in mice at 40 mg/kg peroral dose, days 9-23 administration; assay type: functional; conditions: route oral; procedure, shortened: as §1
C6 [12] = assay: Inhibition of C6 cell proliferation in sulforhodamine B assay; assay type: functional, cell-based, Rattus norvegicus; conditions: c6
Procedure, shortened: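 C6 rat glioma cells (F10 Ham's, 15% horse serum, 2.5% fetal calf serum) seeded and allowed 24 h to attach, then given serial 2-fold compound dilutions; 4 d at 37 °C, 5% CO2; growth read by sulforhodamine B staining. IC50; mean of two experiments, each in triplicate.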

COLO 205 [13] = assay: Weight change of COLO 205 tumor cells in mice at 40 mg/kg peroral dose, days 9-23 administration; assay type: functional, organism-based; design: dose 40 mg/kg
Procedure, shortened: (§5)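 Tumor-bearing nude mice (NCr nu/nu, 18–22 g, 6–8 per group) were implanted in the right axilla with tumor fragments on day 0 and dosed by average cage weight. Vehicle was 50 mM sodium lactate pH 4.0, or 0.5% methyl cellulose suspension; cisplatin was given in saline. Host body weight change is given as the maximum treatment-related weight loss.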

SK-OV-3 [14] = assay: Difference in days for treated (T) and control (C) SKOV-3 cell tumors to reach 750 mg in mice at 40 mg/kg peroral dose, days 15-29 administration; assay type: functional; conditions: route oral; procedure, shortened: as §1
COLO 205 [15] = assay: Net reduction in tumor burden between first and last treatments of COLO 205 cell tumors in mice at 40 mg/kg peroral dose, days 9-23 administration; assay type: functional; conditions: route oral; procedure, shortened: as §4
NIH3T3 [16] = assay: Growth of NIH3T3 cell colonies in soft agar with continuous treatment; assay type: functional, cell-based; conditions: Mus musculus
Procedure, shortened: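 Soft agar cloning used PDGF-B-transfected NIH3T3 (NIH3T3/PDGF) cells. Cells were exposed 3 days to a concentration series, then plated in soft agar with the matching compound concentration kept present. Colonies were stained and counted after two weeks. IC50; mean of two experiments, each in duplicate.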

[17] = biological target: Platelet-derived growth factor receptor (Mus musculus, UniProt P05622+P26618); assay: Inhibition of PDGF-induced autophosphorylation of PDGF-R in NIH3T3 cells
Mus musculus [18] = assay: Difference in days for treated (T) and control (C) PDGF-transfected fibroblast tumors to reach 750 mg in mice at 50 mg/kg peroral dose, days 1-15 administration; assay type: functional; conditions: route oral; procedure, shortened: as §1
HT-29 [19] = assay: Weight change of HT-29 tumor cells in mice at 44 mg/kg peroral dose, days 15-29 administration; assay type: functional; conditions: route oral; procedure, shortened: as §5
C6 [20] = assay: C6 cell growth in soft agar with discontinued treatment; assay type: functional, cell-based, Rattus norvegicus; conditions: c6
Procedure, shortened: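 C6 rat glioma cells given 3-day exposure to a concentration series, then washed free of inhibitor and plated in drug-free soft agar; colonies stained and counted after two weeks. IC50; mean of two experiments, each in duplicate.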

[21] = biological target: Proto-oncogene tyrosine-protein kinase Src (Homo sapiens, UniProt P12931); assay: Inhibition of c-Src tyrosine kinase; assay type: functional; procedure, shortened: as §3
Sequence of Proto-oncogene tyrosine-protein kinase Src (P12931 2-536 limits assumed): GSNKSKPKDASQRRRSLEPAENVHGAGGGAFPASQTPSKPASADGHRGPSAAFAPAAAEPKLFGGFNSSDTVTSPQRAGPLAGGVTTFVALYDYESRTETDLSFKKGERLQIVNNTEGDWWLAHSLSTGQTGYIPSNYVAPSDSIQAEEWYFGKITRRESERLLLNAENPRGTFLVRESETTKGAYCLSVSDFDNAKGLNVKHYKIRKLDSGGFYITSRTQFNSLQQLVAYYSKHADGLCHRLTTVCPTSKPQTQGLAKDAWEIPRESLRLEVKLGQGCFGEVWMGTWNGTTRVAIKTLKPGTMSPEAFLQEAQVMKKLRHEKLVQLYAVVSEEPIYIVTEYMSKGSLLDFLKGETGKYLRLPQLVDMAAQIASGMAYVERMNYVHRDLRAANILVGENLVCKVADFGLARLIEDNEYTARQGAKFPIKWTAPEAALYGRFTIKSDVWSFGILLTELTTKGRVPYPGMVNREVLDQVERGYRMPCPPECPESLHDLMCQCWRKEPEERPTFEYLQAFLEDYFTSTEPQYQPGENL

C6 [22] = assay: Weight change of C6 glioma tumor cells in mice at 50 mg/kg peroral dose, days 1-15 administration; assay type: functional, organism-based; design: dose 50 mg/kg; procedure, shortened: as §5
MCF7 [23] = assay: Weight change of MCF-7 tumor cells in mice at 50 mg/kg peroral dose, days 1-15 administration; assay type: functional, organism-based; design: dose 50 mg/kg; procedure, shortened: as §5
SK-OV-3 [24] = assay: Weight change of SK-OV-3 cell tumors in mice at 40 mg/kg peroral dose, days 15-29 administration; assay type: functional; conditions: route oral; procedure, shortened: as §2

In the case of `CCN(CC)CCOc1cccc(Nc2ncc3cc(-c4c(Cl)cccc4Cl)c(=O)n(C)c3n2)c1`, the T-C (MCF7 [1]) is reported as 0.8 days, the T-C (HT-29 [2]) is reported as -2.5 days and the Weight change (Mus musculus [3]) is reported as -1.6 g. The T-C (C6 [4]) was -2 days, the IC50 [5] was 30 nM and the IC50 (NIH3T3 [6]) was 17 nM. The IC50 [7] was 32 nM, the IC50 (C6 [8]) was 440 nM and 120 nM and the IC50 (NIH3T3 [9]) was 147 nM and 410 nM. For the same molecule, the Net cell kill (MCF7 [10]) was -0.6 log10, the T-C (COLO 205 [11]) was 6.8 days and the IC50 (C6 [12]) was 840 nM and 350 nM. The Weight change (COLO 205 [13]) was “Weight gain”, the T-C (SK-OV-3 [14]) was -0.4 days and the Net cell kill (COLO 205 [15]) was -0.4 log10. For the same molecule, the IC50 (NIH3T3 [16]) was 17 nM, the IC50 [17] was 1.7 nM and the T-C (Mus musculus [18]) was -0.4 days. For the same molecule, the Weight change (HT-29 [19]) was -2 g, the IC50 (C6 [20]) was 2790 nM and 400 nM and the IC50 [21] was 9 nM. The Weight change (C6 [22]) was “Weight gain”, the Weight change (MCF7 [23]) was “Weight gain” and the Weight change (SK-OV-3 [24]) was -2 g.
